From publication PMC11543989 (Communications Biology, 2024)
Entries after “also recorded” stand apart in the source; their conditions may differ.

How the values were obtained:
[1] = tested on: HCoV-229E; assay: microbe, parasite or virus in culture; format: cell-based
[2] = tested on: AMPK, mTOR, Akt; format: cell-based, human; conditions: 30 µM, HeLa-replicon cells, doxycycline 24 hours
[3] = tested on: AMPK, mTOR, Akt; format: cell-based, human
[4] = tested on: SARS-CoV-2 SB2 strain
[5] = tested on: SARS-CoV-2; format: cell-based
[6] = tested on: HCoV-229E; format: cell-based
[7] = tested on: SARS-CoV-2 replicon; assay: HeLa-integrated SARS-CoV-2 replicon activity, N-HiBiT luminescence; format: cell-based
Method in brief: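 HeLa Flp-In T-REx replicon cells plated at 10% confluence, then induced 24 h later with 3 µg/mL doxycycline in regular FBS. After 16-24 h, a lytic detergent buffer with LgBiT and furimazine was added at a volume equal to the media to complement HiBiT-tagged nucleoprotein. Plates were shaken 10 min before reading luminescence. Replicon-free parental cells gave background; compound concentrations were compared with DMSO.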

[8] = tested on: proximal lung organoids; assay: Organoid viability by LDH release; format: cell-based, human; conditions: days 3 and 4, cordycepin 30 µM
Method in brief: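 Human proximal airway organoids derived from embryonic stem cells, expanded in matrigel in AES expansion medium, plated as one matrigel dome (~2000 organoids) per well. Test compounds (10 or 30 µM) or 0.5% DMSO were added on day 0, with three domes per condition. LDH release was read over 4 days; absorbance at 490 nm minus 680 nm background was converted to % cytotoxicity.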

[9] = tested on: HCoV-229E; format: cell-based; remark: listed apart in the source
[10] = tested on: HCoV-229E; conditions: concentrations higher than 0.1 µM; cited from earlier work
[11] = tested on: HCoV-229E; format: cell-based; remark: listed apart in the source
[12] = tested on: SARS-CoV-2; conditions: cited from earlier work

## Nc1ncnc2c1ncn2[C@@H]1O[C@H](CO)C[C@H]1O [Cordycepin, cordycepin]
[1]; Human coronavirus 229E, Huh-7, read-out: IC50, 229E viral replication (Fig. 6B)
  IC50: 2100 nM
[2]
  AMPK, mTOR or Akt phosphorylation: No significant changes
  total Akt levels: did decrease
  total mTOR protein levels: not affected
[3]
  phosphorylation level of AMPK: increased
  protein level of AMPK: remained constant
  total levels of mTOR and Akt compared to DMSO: large decrease
[4]
  reduction of SARS-CoV-2 RNA release: 99%
[4]; SARS-CoV-2
  SI = CC50/IC50: more than 20
[5]
  difference in SARS-CoV-2 viral RNA release compared to DMSO: 100 fold
[6]
  infectivity by TCID50, fold higher than that observed for BTZ-1 and ADEP-42: around 5 fold
[7]; 3 µg/mL doxycycline, 24 hours
  inhibition of replicon activity: did not show inhibition of replicon activity
[8]
  cytotoxicity (LDH assay): below 20%
[9]
  229E viral RNA release in media, time of incubation assay: dramatically reduced viral RNA release in media even up to 72 hpi
  229E viral RNA release, pre-treatment assay: reduced viral RNA release; also recorded: strong inhibition
  level of 229E viral RNA released, time of removal assay: reduced the level of viral RNA released even after being removed

## CN(C)C(=N)N=C(N)N [Metformin, metformin]
[1]
  229E replication, various concentrations: inhibited 229E replication in a dose-dependent manner

## CCC(CC)COC(=O)[C@H](C)N[P@](=O)(OC[C@H]1O[C@@](C#N)(c2ccc3c(N)ncnn23)[C@H](O)[C@@H]1O)Oc1ccccc1 [Remdesivir, remdesivir]
[7]; read-out: IC50, inhibition of replicon activity, 3 µg/mL doxycycline, 24 hours
  IC50: 400 nM
[10]
  inhibition of 229E: ~100%
[9]
  229E viral RNA release, pre-treatment assay: little to no inhibition

## Nc1ncnc2c1ncn2[C@@H]1O[C@H](COP(=O)(O)OP(=O)(O)OP(=O)(O)O)C[C@H]1O [cordycepin-TP]
[1]; 10 µM, same concentration as cordycepin, […]
  229E viral RNA release: only weakly inhibited viral RNA release
[11]
  229E S protein expression (IF): did not impact S protein expression

## COc1ccc2c(c1)[nH]c1c(C)nccc12 [harmine]
[12]
  IC50: 7500 nM
